Assay results: ChEMBL document CHEMBL1157006, “Cellular localization and allele-selective inhibition of mutant huntingtin protein by peptide nucleic acid oligomers containing the fluorescent nucleobase [bis-o-(aminoethoxy)phenyl]pyrrolocytosine” (Bioorg Med Chem Lett, 2009)

Experiments:
[1] = Inhibition of huntingtin […] expression in human GM04281 cells with 17 CAG repeats within wild type allele by Western blotting; format: functional, cell-based; conditions: in the assay text read “69 CAG repeats within mutant allele” for “17 CAG repeats within wild type allele”
Summary of the method: (§1)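 Patient-derived GM04281 fibroblasts carrying both wild-type and mutant HTT alleles were exposed to PNA-peptide conjugates, at 1 µM or across a concentration series. Mutant and wild-type HTT protein were measured separately by western blot and expressed relative to untreated cells. Experiments were run in triplicate.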

[2] = Inhibition of huntingtin […] expression in human GM04281 cells with 69 CAG repeats within mutant allele by Western blotting; format: functional, cell-based; conditions: in the assay text read “17 CAG repeats within wild type allele” for “69 CAG repeats within mutant allele”; summary of the method: as §1
[3] = Ratio of IC50 for huntingtin […] expression in human GM04281 cells with 17 CAG repeats within wild type allele to huntingtin […] expression in human GM04281 cells with 69 CAG repeats within mutant allele; format: functional
[4] = Inhibition of huntingtin […] expression in human GM04281 cells with 17 CAG repeats within wild type allele at >1 uM by Western blotting; format: functional; conditions: in the assay text read “69 CAG repeats within mutant allele” for “17 CAG repeats within wild type allele”; summary of the method: as §1
[5] = Inhibition of huntingtin […] expression in human GM04281 cells with 69 CAG repeats within mutant allele at 0.2 to 2 uM by Western blotting; format: functional; summary of the method: as §1

Cc1cn(CC(=O)N(CCNC(=O)CN(CCNC(=O)CN(CCNC(=O)CN(CCNC(=O)CN(CCNC(=O)CN(CCNC(=O)CN(CCNC(=O)CN(CCNC(=O)CN(CCNC(=O)CN(CCNC(=O)CN(CCNC(=O)CN(CCN)C(=O)Cn2cnc3c(=O)[nH]c(N)nc32)C(=O)Cn2ccc(N)nc2=O)C(=O)Cn2cc(C)c(=O)[nH]c2=O)C(=O)Cn2cnc3c(=O)[nH]c(N)nc32)C(=O)Cn2ccc(N)nc2=O)C(=O)Cn2cc(C)c(=O)[nH]c2=O)C(=O)Cn2cnc3c(=O)[nH]c(N)nc32)C(=O)Cn2cc3cc(-c4c(OCCN)cccc4OCCN)[nH]c3nc2=O)C(=O)Cn2cc(C)c(=O)[nH]c2=O)C(=O)Cn2cnc3c(=O)[nH]c(N)nc32)C(=O)Cn2ccc(N)nc2=O)CC(=O)NCCN(CC(N)=O)C(=O)Cn2cnc3c(=O)[nH]c(N)nc32)c(=O)[nH]c1=O
IC50 [1]: 710 nM | IC50 [2]: 1860 nM

Cc1cn(CC(=O)N(CCNC(=O)CN(CCNC(=O)CN(CCNC(=O)CN(CCNC(=O)CN(CCNC(=O)CN(CCNC(=O)CN(CCNC(=O)CN(CCNC(=O)CN(CCNC(=O)CN(CCNC(=O)CN(CCNC(=O)CN(CCN)C(=O)Cn2cnc3c(=O)[nH]c(N)nc32)C(=O)Cn2ccc(N)nc2=O)C(=O)Cn2cc(C)c(=O)[nH]c2=O)C(=O)Cn2cnc3c(=O)[nH]c(N)nc32)C(=O)Cn2ccc(N)nc2=O)C(=O)Cn2cc(C)c(=O)[nH]c2=O)C(=O)Cn2cnc3c(=O)[nH]c(N)nc32)C(=O)Cn2ccc(N)nc2=O)C(=O)Cn2cc(C)c(=O)[nH]c2=O)C(=O)Cn2cnc3c(=O)[nH]c(N)nc32)C(=O)Cn2ccc(N)nc2=O)CC(=O)NCCN(CC(N)=O)C(=O)Cn2cnc3c(=O)[nH]c(N)nc32)c(=O)[nH]c1=O
IC50 [1]: 470 nM | IC50 [2]: > 2000 nM | Ratio IC50 [3]: >4

Cc1cn(CC(=O)N(CCNC(=O)CN(CCNC(=O)CN(CCNC(=O)CN(CCNC(=O)CN(CCNC(=O)CN(CCNC(=O)CN(CCNC(=O)CN(CCNC(=O)CN(CCNC(=O)CN(CCNC(=O)CN(CCNC(=O)CN(CCN)C(=O)Cn2cnc3c(=O)[nH]c(N)nc32)C(=O)Cn2cc3cc(-c4c(OCCN)cccc4OCCN)[nH]c3nc2=O)C(=O)Cn2cc(C)c(=O)[nH]c2=O)C(=O)Cn2cnc3c(=O)[nH]c(N)nc32)C(=O)Cn2ccc(N)nc2=O)C(=O)Cn2cc(C)c(=O)[nH]c2=O)C(=O)Cn2cnc3c(=O)[nH]c(N)nc32)C(=O)Cn2ccc(N)nc2=O)C(=O)Cn2cc(C)c(=O)[nH]c2=O)C(=O)Cn2cnc3c(=O)[nH]c(N)nc32)C(=O)Cn2ccc(N)nc2=O)CC(=O)NCCN(CC(N)=O)C(=O)Cn2cnc3c(=O)[nH]c(N)nc32)c(=O)[nH]c1=O
IC50 [1]: 540 nM | IC50 [2]: 1680 nM

Cc1cn(CC(=O)N(CCNC(=O)CN(CCNC(=O)CN(CCNC(=O)CN(CCNC(=O)CN(CCNC(=O)CN(CCNC(=O)CN(CCNC(=O)CN(CCNC(=O)CN(CCNC(=O)CN(CCNC(=O)CN(CCNC(=O)CN(CCN)C(=O)Cn2cnc3c(=O)[nH]c(N)nc32)C(=O)Cn2cc3cc(-c4c(OCCN)cccc4OCCN)[nH]c3nc2=O)C(=O)Cn2cc(C)c(=O)[nH]c2=O)C(=O)Cn2cnc3c(=O)[nH]c(N)nc32)C(=O)Cn2ccc(N)nc2=O)C(=O)Cn2cc(C)c(=O)[nH]c2=O)C(=O)Cn2cnc3c(=O)[nH]c(N)nc32)C(=O)Cn2cc3cc(-c4c(OCCN)cccc4OCCN)[nH]c3nc2=O)C(=O)Cn2cc(C)c(=O)[nH]c2=O)C(=O)Cn2cnc3c(=O)[nH]c(N)nc32)C(=O)Cn2ccc(N)nc2=O)CC(=O)NCCN(CC(N)=O)C(=O)Cn2cnc3c(=O)[nH]c(N)nc32)c(=O)[nH]c1=O
IC50 [1]: 580 nM | IC50 [2]: 1300 nM

Cc1cn(CC(=O)N(CCNC(=O)CN(CCNC(=O)CN(CCNC(=O)CN(CCNC(=O)CN(CCNC(=O)CN(CCNC(=O)CN(CCNC(=O)CN(CCNC(=O)CN(CCNC(=O)CN(CCNC(=O)CN(CCNC(=O)CN(CCN)C(=O)Cn2cnc3c(=O)[nH]c(N)nc32)C(=O)Cn2cc3cc(-c4c(OCCN)cccc4OCCN)[nH]c3nc2=O)C(=O)Cn2cc(C)c(=O)[nH]c2=O)C(=O)Cn2cnc3c(=O)[nH]c(N)nc32)C(=O)Cn2cc3cc(-c4c(OCCN)cccc4OCCN)[nH]c3nc2=O)C(=O)Cn2cc(C)c(=O)[nH]c2=O)C(=O)Cn2cnc3c(=O)[nH]c(N)nc32)C(=O)Cn2cc3cc(-c4c(OCCN)cccc4OCCN)[nH]c3nc2=O)C(=O)Cn2cc(C)c(=O)[nH]c2=O)C(=O)Cn2cnc3c(=O)[nH]c(N)nc32)C(=O)Cn2ccc(N)nc2=O)CC(=O)NCCN(CC(N)=O)C(=O)Cn2cnc3c(=O)[nH]c(N)nc32)c(=O)[nH]c1=O
IC50 [1]: 970 nM | IC50 [2]: > 4000 nM | inhibition (INH) [4]: >50% | inhibition (INH) [5]: <50%

Cc1cn(CC(=O)N(CCNC(=O)CN(CCNC(=O)CN(CCNC(=O)CN(CCNC(=O)CN(CCNC(=O)CN(CCNC(=O)CN(CCNC(=O)CN(CCNC(=O)CN(CCNC(=O)CN(CCNC(=O)CN(CCNC(=O)CN(CCN)C(=O)Cn2cnc3c(=O)[nH]c(N)nc32)C(=O)Cn2cc3cc(-c4c(OCCN)cccc4OCCN)[nH]c3nc2=O)C(=O)Cn2cc(C)c(=O)[nH]c2=O)C(=O)Cn2cnc3c(=O)[nH]c(N)nc32)C(=O)Cn2cc3cc(-c4c(OCCN)cccc4OCCN)[nH]c3nc2=O)C(=O)Cn2cc(C)c(=O)[nH]c2=O)C(=O)Cn2cnc3c(=O)[nH]c(N)nc32)C(=O)Cn2cc3cc(-c4c(OCCN)cccc4OCCN)[nH]c3nc2=O)C(=O)Cn2cc(C)c(=O)[nH]c2=O)C(=O)Cn2cnc3c(=O)[nH]c(N)nc32)C(=O)Cn2cc3cc(-c4c(OCCN)cccc4OCCN)[nH]c3nc2=O)CC(=O)NCCN(CC(N)=O)C(=O)Cn2cnc3c(=O)[nH]c(N)nc32)c(=O)[nH]c1=O
IC50 [1]: 2600 nM | IC50 [2]: > 4000 nM
